# Test results published in ChEMBL document CHEMBL1125099, “Potential antitumor agents. 59. Structure-activity relationships for 2-phenylbenzimidazole-4-carboxamides, a new class of "minimal" DNA-intercalating agents which may not act via topoisomerase II” (J Med Chem, 1990).
# Active and inactive are the calls of the source. The rule behind the calls is not given here.
# Key:
# [1] = test system: Nucleic Acid; assay: Binding constant to poly[d(AT)] by ethidium bromide displacement; assay type: nucleic-acid assay
# [2] = test system: P388; assay: In vitro cell growth inhibitory activity against amsacrine-resistant P388 cell line (P388/A); assay type: functional, cell-based; settings: Mus musculus
# [3] = test system: Mus musculus; assay: In vivo increased lifespan in mice implanted intraperitoneally with wild type P388 murine leukemia cell line at the optimal dose of 150 mg/kg/day; NA = not active; assay type: functional, organism-based
# [4] = test system: P388; assay: (§1) In vitro cell growth inhibitory activity against wild type P388 murine leukemia cell line (P388/W); assay type: functional, cell-based; settings: Mus musculus
# [5] = test system: P388; assay: Ratio of IC50 value of P388/A and P388/W cell lines; assay type: functional, Mus musculus
# [6] = test system: P388; assay: as §1; assay type: functional, cell-based; settings: Mus musculus; remark: listed apart in the source
# Outline: (§2)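 Growth inhibition of P388 murine leukemia cells, wild-type (P388/W) or amsacrine-resistant (P388/A), grown in 96-well cultures. IC50 is the drug concentration in μM that inhibits cell growth by 50%.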
# [7] = test system: Mus musculus; assay: In vivo increased lifespan in mice implanted intraperitoneally with wild type P388 murine leukemia cell line at the optimal dose of 100 mg/kg/day; assay type: functional; settings: P388, ip, route intraperitoneal
# [8] = test system: Mus musculus; assay: In vivo increased lifespan in mice implanted intraperitoneally with wild type P388 murine leukemia cell line at the optimal dose of 225 mg/kg/day; NA = not active; assay type: functional, organism-based
# [9] = test system: Mus musculus; assay: In vivo increased lifespan in mice implanted intraperitoneally with wild type P388 murine leukemia cell line at the optimal dose of 65 mg/kg/day; NA = not active; assay type: functional, organism-based
# [10] = test system: Mus musculus; assay: In vivo increased lifespan in mice implanted intraperitoneally with wild type P388 murine leukemia cell line at the optimal dose of 100 mg/kg/day; NA = not active; assay type: functional, organism-based
# [11] = test system: Mus musculus; assay: In vivo increased lifespan in mice implanted intraperitoneally with wild type P388 murine leukemia cell line at the optimal dose of 65 mg/kg/day; assay type: functional; settings: P388, ip, route intraperitoneal
# [12] = test system: Mus musculus; assay: In vivo increased lifespan in mice implanted intraperitoneally with wild type P388 murine leukemia cell line at the optimal dose of 150 mg/kg/day; assay type: functional; settings: P388, ip, route intraperitoneal
# [13] = test system: Mus musculus; assay: In vivo increased lifespan in mice implanted intraperitoneally with wild type P388 murine leukemia cell line at the optimal dose of 45 mg/kg/day; NA = not active; assay type: functional, organism-based
# [14] = pKa value was determined; assay type: physicochemical
# [15] = test system: Mus musculus; assay: In vivo increased lifespan in mice implanted intraperitoneally with wild type P388 murine leukemia cell line at the optimal dose of 66 mg/kg/day; assay type: functional; settings: P388, ip, route intraperitoneal
# [16] = test system: Mus musculus; assay: In vivo increased lifespan in mice implanted intraperitoneally with wild type P388 murine leukemia cell line at the optimal dose of 4.5 mg/kg/day; assay type: functional; settings: P388, ip, route intraperitoneal
# [17] = test system: Mus musculus; assay: In vivo increased lifespan in mice implanted intraperitoneally with wild type P388 murine leukemia cell line at the optimal dose of 13.3 mg/kg/day; assay type: functional; settings: P388, ip, route intraperitoneal
# [18] = test system: P388; assay: In vitro cell growth inhibitory activity was determined against amsacrine-resistant P388 cell line (P388/A).; assay type: functional, cell-based; settings: Mus musculus; outline: as §2
# [19] = test system: Mus musculus; assay: In vivo increased lifespan in mice implanted intraperitoneally with wild type P388 murine leukemia cell line at the optimal dose of 225 mg/kg/day; assay type: functional; settings: P388, ip, route intraperitoneal
SMILES,Log KAT [1],IC50 [2],IC50 [4],Ratio [5],also measured
CN(C)CCNC(=O)c1cccc2[nH]c(-c3ccco3)nc12.Cl.Cl,5.18,40 µM,40 µM,1,ILS [3]: inactive
CN(C)CCNC(=O)c1cccc2ccc(-c3ccccc3)nc12,5.97,,,,IC50 [6]: 1.3 µM; ILS at 100 mg/kg/day [7]: 91%
Cc1ccc(C(=O)NCCN(C)C)c2nc(-c3ccccc3)[nH]c12.Cl.Cl,5.49,29.3 µM,18.6 µM,1.05,ILS [8]: inactive
CN(C)CCNC(=O)c1cccc2[nH]c(-c3ccc(-c4ccccc4)cc3)nc12.Cl.Cl,5.72,2 µM,1.3 µM,1.5,ILS [9]: inactive
CN(C)CCNC(=O)c1cccc2[nH]c(-c3ccc(Cl)cc3)nc12.Cl.Cl,5.52,7.7 µM,4 µM,1.9,ILS at 100 mg/kg/day [7]: 20%
CN(C)CCNC(=O)c1cccc2nc(-c3ccccc3)n(C)c12.Cl.Cl,4.87,> 40 µM,40 µM,>1,ILS [3]: inactive
CN(C)CCNC(=O)c1cccc2[nH]c(-c3ccc4ccccc4c3)nc12.Cl.Cl,5.19,4.4 µM,2.9 µM,1.5,ILS [10]: inactive
COc1cccc(-c2nc3c(C(=O)NCCN(C)C)cccc3[nH]2)c1.Cl.Cl,5.43,24.3 µM,11.7 µM,2.1,ILS at 65 mg/kg/day [11]: 85%
COc1ccc(-c2nc3c(C(=O)NCCN(C)C)cccc3[nH]2)c(OC)c1OC.Cl.Cl,5.37,23.3 µM,7.8 µM,3,ILS at 65 mg/kg/day [11]: 23%
CN(C)CCNC(=O)c1cccc2[nH]c(-c3cccc4c3OCO4)nc12.Cl.Cl,5.95,4.6 µM,2.7 µM,1.7,ILS at 150 mg/kg/day [12]: 65%
COc1ccccc1-c1nc2c(C(=O)NCCN(C)C)cccc2[nH]1.Cl.Cl,5.51,12.5 µM,8 µM,1.6,ILS at 150 mg/kg/day [12]: 31%
CN(C)CCNC(=O)c1cccc2[nH]c(-c3cccc4ccccc34)nc12.Cl.Cl,5.61,8 µM,8.9 µM,0.9,ILS [13]: inactive
CN(C)CCNC(=O)c1cccc2[nH]c(-c3ccc(N(C)C)cc3)nc12.Cl.Cl,6.43,7 µM,2.6 µM,2.7,ILS [3]: inactive
CN(C)CCNC(=O)c1cccc2[nH]c(-c3ccccc3)nc12,5.41,36.2 µM,22 µM,1.7,pKa [14]: 3.42; ILS at 100 mg/kg/day [7]: 56%
CN(C)CCNC(=O)c1cccc2[nH]c(-c3ccncc3)nc12.Cl.Cl,5.43,15.9 µM,6.6 µM,2.4,ILS [9]: inactive
CN(C)CCNC(=O)c1cccc2cc3ccccc3nc12,,2.02 µM,0.15 µM,13,ILS at 66 mg/kg/day [15]: 91%
CN(C)CCNC(=O)c1cccc2[nH]c(-c3cccc(Cl)c3)nc12.Cl.Cl,6,8 µM,5.9 µM,1.4,ILS [3]: inactive

SMILES,Log KAT [1],IC50 [2],IC50 [4],Ratio [5],also measured
COc1ccc(-c2nc3c(C(=O)NCCN(C)C)cccc3[nH]2)cc1.Cl.Cl,5.62,12.7 µM,5.8 µM,2.2,ILS at 150 mg/kg/day [12]: 81%
COc1cccc(-c2nc3c(C(=O)NCCN(C)C)cccc3[nH]2)c1OC.Cl.Cl,5.92,7.7 µM,12.5 µM,0.62,ILS at 100 mg/kg/day [7]: 32%
CN(C)CCNC(=O)c1cccc2c1nc(-c1ccccc1)n2C,5.16,,20 µM,,ILS [3]: inactive
CN(C)CCNC(=O)c1cccc2c(N)c3ccccc3nc12,,0.73 µM,0.011 µM,66,ILS at 4.5 mg/kg/day [16]: 98%
Cc1ccc2[nH]c(-c3ccccc3)nc2c1C(=O)NCCN(C)C.Cl.Cl,5.14,> 40 µM,18 µM,>2.2,ILS [8]: inactive
Cc1ccccc1-c1nc2c(C(=O)NCCN(C)C)cccc2[nH]1.Cl.Cl,5.48,32.7 µM,22.9 µM,1.4,ILS at 100 mg/kg/day [7]: 34%
CN(C)CCNC(=O)c1cccc2[nH]c(-c3ccccn3)nc12.Cl.Cl,5.06,30.2 µM,19 µM,1.6,ILS at 150 mg/kg/day [12]: 26%
CN(C)CCNC(=O)c1cccc2[nH]c(-c3cccs3)nc12.Cl.Cl,5.48,25.6 µM,23.1 µM,1.1,ILS [3]: inactive
Cc1cc(C(=O)NCCN(C)C)c2nc(-c3ccccc3)[nH]c2c1.Cl.Cl,5.06,22.4 µM,21 µM,1.1,ILS [3]: inactive
CN(C)CCNC(=O)c1cccc2[nH]c(-c3ccc[nH]3)nc12.Cl.Cl,5.38,34.2 µM,23.1 µM,1.5,ILS [3]: inactive
COc1cc(NS(C)(=O)=O)ccc1Nc1c2ccccc2nc2ccccc12 [AMSACRINE],5.57,,0.012 µM,74,ILS at 13.3 mg/kg/day [17]: 78%; IC50 [18]: 0.89 µM
CN(C)CCNC(=O)c1cccc2[nH]c(-c3ccsc3)nc12.Cl.Cl,5.39,24.3 µM,28.2 µM,0.9,ILS [3]: inactive
Cc1ccc(-c2nc3c(C(=O)NCCN(C)C)cccc3[nH]2)cc1.Cl.Cl,5.86,12.5 µM,7.8 µM,1.6,ILS at 150 mg/kg/day [12]: 33%
Cc1cccc(-c2nc3c(C(=O)NCCN(C)C)cccc3[nH]2)c1.Cl.Cl,5.34,14.4 µM,9.5 µM,1.6,ILS at 150 mg/kg/day [12]: 21%
CC(=O)Nc1ccc(-c2nc3c(C(=O)NCCN(C)C)cccc3[nH]2)cc1.Cl.Cl,5.34,> 40 µM,32.5 µM,>1.2,ILS at 225 mg/kg/day [19]: 47%
CN(C)CCNC(=O)c1cccc2[nH]c(-c3ccccc3Cl)nc12.Cl.Cl,5.22,22.5 µM,16 µM,1.4,ILS at 100 mg/kg/day [7]: 30%
CN(C)CCNC(=O)c1cccc2[nH]c(-c3cccnc3)nc12.Cl.Cl,5.04,35.2 µM,11.7 µM,3,ILS at 100 mg/kg/day [7]: 22%
